From PubChem BioAssay
RGS4 pot – potentiators or activators of RGS4. HEK293 M3R/inducible RGS4, carbachol calcium flux Fluo4; hits give low values. 0.92% of 310,000 active. B-score at 10 µM;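 active = B-score of the integrated calcium signal more than 4 SD below the library mean, with starting fluorescence not abnormally high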;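 note: negative B-score means reduced calcium response which marks RGS4 activation or potentiation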
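Test system: HEK293 cells with stable M3R and inducible RGS4; also added: carbachol at ECmax as muscarinic agonist stimulus; schedule: dye loading 30 min 37 °C, buffer rest 30 min RT; technique: kinetic calcium fluorescence imaging with Fluo4-AM dye, 2 µM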
MrgX1 antagonist – antagonists of human MrgX1 receptor; Q96LB2; MRGX1-HEK293 calcium flux, Fluo-4, BAM8-22 antagonism; hits give low values; B-score at 10 µM; 1.3% of 310,000 active; AID 588676;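 active = calcium-response B-score plate-corrected more than 3 library SD below zero, starting fluorescence within 5 deviations, no agonist response on first addition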;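 note: peak minus trough fluorescence over baseline after final BAM8-22 challenge near maximal dose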
Target sequence (Q96LB2 whole entry, looked up): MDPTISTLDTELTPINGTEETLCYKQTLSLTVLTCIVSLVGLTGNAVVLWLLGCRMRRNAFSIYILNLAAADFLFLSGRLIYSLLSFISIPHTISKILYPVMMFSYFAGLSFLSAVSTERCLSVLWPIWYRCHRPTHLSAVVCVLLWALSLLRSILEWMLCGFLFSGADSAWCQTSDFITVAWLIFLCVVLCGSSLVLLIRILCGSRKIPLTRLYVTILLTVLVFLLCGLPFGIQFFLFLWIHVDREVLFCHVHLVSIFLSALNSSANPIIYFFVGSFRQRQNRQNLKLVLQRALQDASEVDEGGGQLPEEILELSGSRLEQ
MrgX1 PAM – human MrgX1 positive allosteric modulation, primary screen. Q96LB2. MrgX1-HEK293, Fluo-4 calcium flux, FDSS; hits give high values. B-score at 10 µM. 0.63% of 310,000 active. AID 588675;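 active = plate-corrected calcium response at least 3 library SD above typical, normal starting fluorescence, not activating the receptor alone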;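 note: compound read alongside a low EC10 to EC30 dose of BAM8-22 agonist; peak minus trough fluorescence over baseline measured at the second addition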
RGS4 block – inhibitors of human RGS4. HEK293 M3R/RGS4 inducible, Fluo-4 calcium flux; hits give high values; triggered by carbachol at its EC20. B-score at 10 µM. 0.45% of 310,000 active;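 active = B-score, a plate-corrected calcium signal, over three deviations above library mean, with baseline fluorescence within five deviations of library mean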;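 note: RGS4 expression induced by doxycycline in cells with stable M3 receptor; B-score is computed from the integrated fluorescence ratio over baseline after carbachol; higher B-score means a larger calcium signal and so more RGS4 inhibition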
Target sequence (P49798 whole entry, looked up): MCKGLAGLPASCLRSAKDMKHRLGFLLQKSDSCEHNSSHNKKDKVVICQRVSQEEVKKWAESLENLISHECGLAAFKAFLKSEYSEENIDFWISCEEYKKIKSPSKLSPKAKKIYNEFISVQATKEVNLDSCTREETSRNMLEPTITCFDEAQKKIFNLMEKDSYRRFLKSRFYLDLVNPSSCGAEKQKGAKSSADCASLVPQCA
MrgX1 agonist – activates human MrgX1 receptor signaling; 0.44% of 310,000 active; Q96LB2; B-score at 10 µM; AID 588627; MrgX1-HEK293 cells, Fluo-4 calcium fluorescence, agonist mode; hits give high values;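 active = calcium response B-score plate-corrected fluorescence ratio at least 3 library SD, with starting fluorescence B-score inside 5 SD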
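Test system: HEK293 cells stably expressing human MrgX1 receptor; Input: fifteen thousand cells per well; Dosing: compound delivered in addition one of three; Schedule: overnight seeding, then 1 h dark dye loading; Technique: Fluo-4 NW calcium fluorescence; Measure: B-scored fluorescence response ratio; Controls: positive and negative controls per plate.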
MrgX1 allo conf – reconfirmed allosteric activator of human MrgX1 receptor; shares compounds with MrgX1 PAM; MrgX1-HEK293, Fluo-4 calcium fluorescence, FDSS; activation (ratio percentage), % at 10 µM; 13% of 1,200 active; AID 602413;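 active = ratio at least 3 SD above the weak peptide control, stable starting fluorescence, no direct agonism earlier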;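 note: compound followed by low BAM8-22 agonist challenge near EC20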
HEK293 Ca flux – activity in parental HEK293 cells lacking MrgX1 | 2% of 4,000 active | shares compounds with MrgX1 antagonist | fluorescence ratio F(max-min)/F0 at 10 µM | Fluo-4 calcium fluorescence, FDSS;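 active = duplicate-averaged calcium fluorescence ratio at least three times the standard deviation of buffer wells, a nonspecific response in parental cells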
HEK293 Ca counter – MrgX1 allosteric activator counter-screen hit in parental HEK293 cells | 0.4% of 4,000 active | shares compounds with MrgX1 antagonist | fluorescence ratio F(max-min)/F0 at 10 µM | parental HEK293 calcium flux, Fluo-4 fluorescence ratio; hits give high values;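 active = calcium fluorescence ratio, averaged over duplicates, at least 3 SD of the buffer-well ratio, meaning a nonspecific response in receptor-free cells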;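 note: untransfected parental HEK293 lacking MrgX1 used as counterscreen for MrgX1 allosteric activators; fluorescence change taken during the second addition on a kinetic imager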
HEK293 Ca cntr2 – counter-screen for MrgX1 activators: effect in parental HEK293 cells; Fluo-4 calcium fluorescence (FDSS); hits give high values; shares compounds with MrgX1 antagonist; 8.7% of 4,000 active; fluorescence ratio F(max-min)/F0 at 10 µM;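 active = calcium fluorescence ratio at least three times the spread of buffer wells, meaning a non-specific response in parental cells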
An asterisk follows results filed as active; i = inactive; . = no result shown. This is a sample that favours compounds with a hit; in the whole collection about 3.5% have one here.

SMILES	RGS4 pot	MrgX1 antagonist	MrgX1 PAM	RGS4 block	MrgX1 agonist	MrgX1 allo conf	HEK293 Ca flux	HEK293 Ca counter	HEK293 Ca cntr2
COc1ccc(-c2cc(C(=O)N3CCN(c4ncccn4)CC3)c3ccccc3n2)c(OC)c1	i	i	7.4*	i	i	i	i	i	71*
COc1cccc(NC(=O)CSc2nc3c(sc4ccccc43)c(=O)n2CCN(C)C)c1	i	i	7.5*	i	i	i	i	i	i
COc1ccccc1COc1ccc2c(C)c(CC(=O)O)c(=O)oc2c1C	i	i	13*	i	i	i	i	i	i
O=C(O)[C@@H]1[C@@H]2C[C@@H]2CN1c1ncccc1[N+](=O)[O-]	i	i	i	i	i	.	.	.	.
CCCc1nnc(NC(=O)CCC(=O)Nc2ccc(Br)cc2)s1	i	i	i	i	i	.	.	.	.
O=C(CCCN1C(=O)c2ccccc2C1=O)NCCc1ccc(OC(F)F)cc1	i	i	i	i	i	.	.	.	.
CCN1CCN(c2nc(C)c3c(n2)CC(C)CC3=O)CC1 (stereo not drawn)	i	i	8*	i	i	i	i	i	i
Cc1cccc(Nc2nc(NCc3ccco3)nc(N)c2[N+](=O)[O-])c1	i	i	i	i	i	.	.	.	.
Cc1cc(C)cc(-n2cccc2/C=C2/C(=N)N3C(=NC2=O)SN=C3S(C)(=O)=O)c1	i	i	i	i	i	.	.	.	.
CC(=O)N1CCN(S(=O)(=O)c2cccc(C(=O)N(Cc3ccccc3)c3cccc(C)c3)c2)CC1	i	i	i	i	i	.	.	.	.
COc1ccccc1CN1C(=O)c2ccccc2C1C(=O)NC1CCC(C)CC1 (stereo not drawn)	i	i	9.8*	i	i	i	i	i	i
NC(=O)c1cnn2c(C(F)(F)F)cc(-c3ccccc3)nc12	i	i	i	i	i	.	.	.	.
COc1ccc(-c2[nH]ncc2-c2ccc(Cl)cc2)c(O)c1	i	i	6.7*	i	i	27%*	i	i	i
COc1ccccc1NC(=O)C(C)Nc1ccc(C)c(Cl)c1 (stereo not drawn)	i	i	6.9*	i	i	i	i	i	i
CCOC(=O)C1(CCCc2ccccc2)CCN(C(=O)C2CCCN(C(N)=O)C2)CC1 (stereo not drawn)	i	i	i	i	i	.	.	.	.
O=c1c(-c2ccccc2)c(-c2ccccc2)oc2cc(O)cc(O)c12	i	i	i	i	i	.	.	.	.
Cc1ccc(Sc2ncccc2C(=O)N(C)Cc2cccs2)c(C)c1	i	i	25*	i	i	i	i	i	i
O=C(Nc1ccc(N2CCOCC2)cc1)c1ccc2nc(-c3ccco3)c(-c3ccco3)nc2c1	i	i	i	i	i	.	.	.	.
Cc1nn(C(=O)c2cccs2)c(N)c1-c1ccccc1	i	i	9.3*	i	i	i	i	i	i
Cc1ccc(N(C(=O)Cn2nnc3ccccc32)C(C(=O)NCc2ccco2)c2ccc(C)o2)cc1 (stereo not drawn)	i	.	.	i	.	.	.	.	.
O=C(CN(C(=O)CNC(=O)c1cccs1)c1ccccc1)NC1CCCCC1	i	i	37*	i	i	i	i	i	i
CC(CNC(=O)CN1C(=O)c2cccnc2Oc2ccc(Cl)cc21)c1ccccc1 (stereo not drawn)	i	i	12*	i	i	i	i	i	i
CCN(c1ccccc1)S(=O)(=O)c1ccc(N)c(OC)c1	i	i	6.6*	i	i	i	i	i	i
CNc1nc(Sc2ccc(C)cc2)cc(C(F)(F)F)n1	i	i	15*	i	i	16%*	i	i	i
CCCCCCn1c(N2CCCC2)nc2c1c(=O)n(C)c(=O)n2C	i	i	7.7*	i	i	i	i	i	i
SMILES	RGS4 pot	MrgX1 antagonist	MrgX1 PAM	RGS4 block	MrgX1 agonist	MrgX1 allo conf	HEK293 Ca flux	HEK293 Ca counter	HEK293 Ca cntr2
COc1ccc(-c2nn(C)c(=O)[nH]2)cc1	i	i	i	i	i	.	.	.	.
CCCCOC(=O)Cn1c(=O)n(CC(=O)OCCCC)c2ccccc21	i	i	i	i	i	.	.	.	.
CCC1(C)Cc2ccccc2-c2nc(NCCO)n(-c3ccccc3)c(=O)c21 (stereo not drawn)	i	i	7.7*	i	i	i	i	i	i
CC(=O)N(CCc1ccccc1)Cc1cc2ccc(C)c(C)c2[nH]c1=O	i	i	8.6*	i	i	2.4%*	i	i	i
CN(c1ccc(OCC(=O)NCc2cccnc2)cc1)S(=O)(=O)c1ccc(Cl)cc1	i	i	i	i	i	.	.	.	.
Cc1nc2ccccn2c1C(=O)N/N=C/c1ccccc1	i	i	i	i	i	.	.	.	.
Cc1ccc(S(=O)(=O)N2CCCC2C(=O)OCC(=O)Nc2ccc3c(c2)OCO3)cc1 (stereo not drawn)	i	i	17*	i	i	i	i	i	i
COc1ccc(NC(=O)CO/N=C2\CCCc3nonc32)cc1	i	i	i	i	i	.	.	.	.
Cc1ccc(NC(=O)C(=O)NCCOc2ccc(Cl)cc2)c(C)c1	i	i	9.6*	i	i	i	i	i	i
COC(=O)C1=C(N)c2c(F)cccc2C1(C#N)c1ccc(F)cc1 (stereo not drawn)	i	i	8.4*	i	i	i	i	i	i
NC(=O)c1c(NC(=O)C2c3ccccc3Oc3ccccc32)sc2c1CCCCC2	i	i	13*	i	i	i	i	i	i
CCc1n[nH]c(=S)n1/N=C/C(C)=C\c1ccccc1	i	i	6.6*	i	i	i	i	i	i
COc1cccc(CNc2ccc(Br)cn2)c1O	i	i	12*	i	i	i	i	i	i
O=C(NCCCn1cccn1)C1CCC(=O)N(Cc2cccc(C(F)(F)F)c2)C1 (stereo not drawn)	i	i	7.8*	i	i	i	i	i	i
